CFTR F508del cor: correctors of CFTR F508del function in bronchial epithelial cells. actives 0.36% (n = 350,000). CFBE cells, YFP halide quenching; stimulated with forskolin plus potentiator P3; % fluorescence drop versus neutral controls. activity (quench increase), % at 7.58 µM;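 active = mean added fluorescence quench of at least 8% versus neutral control, with both replicates also reaching 8%; inconclusive = only one of the mean or replicate conditions met; inactive = mean below 8% and not both replicates reaching 8%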;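 also: cells transiently co-express mutant CFTR-F508del with the halide-sensitive YFP; corrector assay measuring rescue of mutant channel to the surface after 24 h compound exposure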
miR-122 sensor: miR-122 inhibition in Huh7 cells; Huh7 miR-122 Renilla luciferase sensor, 48 h; neutral wells = 0, positive control = 100; activation (reporter increase), % at 12.5 µM; actives 0.3% (n = 340,000); AID 602342;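 active = mean replicate activation score at least 90 and every replicate individually at or above 90; inconclusive = only one of the two criteria met; inactive = neither criterion met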;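 also: higher luciferase means less miR-122 activity so hits act as miR-122 inhibitors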
E-selectin induc: E-selectin induction on HUVECs; HUVEC E-selectin immunofluorescence imaging; normalized: neutral wells 0, TNF-alpha wells 100; activation, % at 7.58 µM; actives 0.37% (n = 260,000); AID 686992;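 active = mean E-selectin-positive cell signal at least 10% of the positive control, reached in at least 60% of replicates, without over 20% cell loss; inconclusive = no rule given, readout overlaps actives, possibly toxicity-flagged; inactive = the rest, including those meeting only one limit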
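Assay system: HUVEC, human umbilical vein endothelial cells / Amount: 3,000 HUVEC/well / Controls: TNF-alpha positive control, DMSO neutral control / Compound dosing: single concentration / Medium: EGM-2 over gelatin coat / Evaluation: percent E-selectin-positive cells / Signal: immunofluorescence imaging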
DENV2 CPE: DENV2-induced cell death inhibition; DENV2-infected cells, cytopathic effect rescue, plate reader; actives 1.7% (n = 350,000); CPE inhibition, % at 9.99 µM; AID 651640; in the data active = CPE inhibition above about 20%, passing the limit was not always enough; inconclusive = no clear call, values can overlap the other calls; tested in BHK-21 cells;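 also: 0% = median of neutral control wells and 100% = median of positive control wells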
GSIS activator: GLuc luminescence reporter in INS-1E cells, primary screen for activators of glucose-dependent secretion of insulin | activation, % at 16.6 µM | INS-1E GLuc reporter insulin secretion, 2-3 h | AID 743287 | actives 0.61% (n = 370,000);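 active = lowest replicate activation of at least 40%, so every replicate reaches that level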;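 also: 0% = median of neutral control wells and 100% = median of IBMX positive control wells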
ERAP1 inh: ERAP1 (human) enzyme inhibition; Q9NZ08; actives 0.15% (n = 340,000); inhibition, % at 10.7 µM; recombinant ERAP1, Leu-AMC fluorescence, 60 min;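 active = mean replicate inhibition of at least 30%, or all replicates individually reaching that 30% level; inactive = mean below 30% and not every replicate reaching it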;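 also: 0% = neutral control wells and 100% = L-leucinethiol positive control wells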
Target sequence (Q9NZ08 whole entry, looked up): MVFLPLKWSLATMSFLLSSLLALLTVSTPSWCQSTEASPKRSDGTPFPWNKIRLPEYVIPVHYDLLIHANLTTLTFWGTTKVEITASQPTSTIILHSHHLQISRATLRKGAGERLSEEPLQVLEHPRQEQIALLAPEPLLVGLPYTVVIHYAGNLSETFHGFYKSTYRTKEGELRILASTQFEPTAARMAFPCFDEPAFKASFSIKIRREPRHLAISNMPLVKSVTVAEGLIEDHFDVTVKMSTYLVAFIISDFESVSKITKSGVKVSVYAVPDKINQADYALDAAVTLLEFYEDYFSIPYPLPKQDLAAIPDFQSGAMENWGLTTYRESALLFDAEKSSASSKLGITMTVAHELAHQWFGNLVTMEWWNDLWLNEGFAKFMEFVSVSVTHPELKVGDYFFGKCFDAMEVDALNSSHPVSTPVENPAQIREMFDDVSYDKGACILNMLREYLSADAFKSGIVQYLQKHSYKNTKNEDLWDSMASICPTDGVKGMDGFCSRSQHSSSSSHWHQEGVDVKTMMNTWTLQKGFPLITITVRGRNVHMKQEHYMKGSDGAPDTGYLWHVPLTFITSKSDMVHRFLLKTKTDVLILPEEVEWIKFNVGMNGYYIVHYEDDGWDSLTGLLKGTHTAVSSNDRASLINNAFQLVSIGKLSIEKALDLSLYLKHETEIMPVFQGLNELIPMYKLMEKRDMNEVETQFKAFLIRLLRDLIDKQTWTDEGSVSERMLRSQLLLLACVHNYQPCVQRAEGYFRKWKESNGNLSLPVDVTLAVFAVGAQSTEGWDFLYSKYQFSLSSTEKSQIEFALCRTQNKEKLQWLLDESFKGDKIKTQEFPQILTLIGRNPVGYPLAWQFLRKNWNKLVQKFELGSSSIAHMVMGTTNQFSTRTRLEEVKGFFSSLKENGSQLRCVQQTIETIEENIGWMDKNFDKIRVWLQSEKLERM
* = called active by the depositor; ? = inconclusive; nt = no result shown; ! = not active in a repeat; [ ] = another dose, or the depositor's remark. Compounds with a hit are over-represented: about 2.6% of the library has one in this group of screens.

SMILES | CFTR F508del cor | miR-122 sensor | E-selectin induc | DENV2 CPE | GSIS activator | ERAP1 inh
C[C@H](CO)N1C[C@H](C)[C@H](CN(C)Cc2ccc3c(c2)OCO3)Oc2ccc(NC(=O)Cc3cn(C)c4ccccc34)cc2C1=O | 3 | 3[16.7 µM] | 43* | -3 | -6 | 1
C[C@@H]1CN([C@@H](C)CO)C(=O)Cc2cc(NC(=O)Nc3ccccc3)ccc2O[C@@H]1CN(C)Cc1ccccc1 | 1 | -6[16.7 µM] | nt | 2 | -12 | 1
Cc1ccc(S(=O)(=O)Nc2ccc3c(c2)CC(=O)N([C@@H](C)CO)C[C@H](C)[C@H](CN(C)CC2CC2)O3)cc1 | -1 | -3[16.7 µM] | 0 | -6 | 19 | 2
C[C@H](CO)N1C[C@H](C)[C@@H](CN(C)Cc2ccc3c(c2)OCO3)Oc2c(NC(=O)C3CCCCC3)cccc2C1=O | 1 | ? | 0 | 122*! | -24 | -1
CC1(Cc2cc(Cl)ccc2C(F)(F)F)C(=O)Nc2cc(C(F)(F)F)ccc21 (stereo not drawn) | 3 | 9 | 0 | -1 | 298* | -1
N=C1C(c2nc3ccccc3s2)=C(O)CN1NC(=O)c1ccco1 | -1 | 4 | 33* | 3 | -11 | -4
COc1ccc(C[C@H]2CCn3cc(nn3)COCCCNC2=O)cc1 | nt | nt | nt | nt | -1 | nt
CCCCn1nnnc1C1(C)CCC(=O)N1Cc1ccc(OC)cc1 (stereo not drawn) | -4 | nt | 5 | 12 | 5 | nt
CS(=O)(=O)N(Cc1ccc(Cl)cc1)c1ccc(C(=O)NCCC2=CCCCC2)cc1 | nt | -5 | nt | nt | 80* | nt
O=C1CCN(Cc2cccnc2)CCN1[C@H](CO)c1ccccc1 | -2 | -4 | 0 | -4 | -4 | nt
C[C@@H]1CN([C@@H](C)CO)C(=O)c2cc(Br)cnc2O[C@@H]1CN(C)C(=O)C1CC1 | 3 | -6[16.7 µM] | 0 | nt | 30 | nt
CS(=O)(=O)c1ccc(N)c(SSc2cc(S(C)(=O)=O)ccc2N)c1 | 4 | 1 | 0 | 3 | 12 | 39*
COc1ccc(-c2ccccc2[C@H]2[C@@H](C#N)N(C(=O)C3CCCC3)[C@@H]2CO)cc1 | 1 | nt | 0 | -5 | -9 | 1
C[C@H]1CN([C@@H](C)CO)S(=O)(=O)c2ccc(-c3ccncc3)cc2O[C@H]1CN(C)C(=O)C1CCCCC1 | 2 | -4[16.7 µM] | 0 | nt | -4 | nt
C[C@H]1COCc2cnnn2CC[C@@H](Cc2ccccc2)C(=O)N1 | nt | nt | nt | nt | 1 | nt
COc1ccccc1-c1ccc(C2[C@H]3CNC[C@@H]2N3Cc2cc(-c3ccccc3)on2)cc1 (stereo partly drawn) | 0 | nt | 0 | 3 | -2 | -2
O=C(C1CCCN(S(=O)(=O)c2cccnc2)C1)N1CCN(c2ccccn2)CC1 (stereo not drawn) | 1 | -6 | nt | 87* | 11 | -4
C[C@@H]1CCCCO[C@@H](CN(C)C(=O)Nc2ccc3c(c2)OCO3)[C@@H](C)CN([C@H](C)CO)C(=O)c2cc(NC(=O)c3ccccc3)ccc2O1 | 1 | 9[16.7 µM] | 0 | 20* | 17 | -1
C[C@@H]1CN([C@@H](C)CO)C(=O)Cc2cc(NC(=O)c3ccncc3)ccc2O[C@@H]1CN(C)S(=O)(=O)c1ccc(F)cc1 | 1 | 1[16.7 µM] | 0 | -1 | 13 | -1
Cc1ccc(C)c(C(Nc2ccccc2)c2ccc3ccc(C)nc3c2O)c1 (stereo not drawn) | 7 | nt | 1 | 23* | -21 | -7
O=C1CSC(c2ccccc2)N1c1ccccc1F (stereo not drawn) | 1 | -2 | nt | -1 | 39 | 3
NNC(=O)c1[nH]c2ccc(Cl)cc2c1-c1ccccc1 | 17* | nt | nt | -12 | -3 | nt
CN(C(=O)c1ccc(NC(=O)Cc2ccc(NC(=O)C3CCN(C(=O)C4CCCCC4)CC3)cc2)cc1)C1CCCC1 | -1 | 2 | 0 | 86* | -5 | -1
C[C@@H]1CN([C@@H](C)CO)C(=O)Cc2cc(NC(=O)Cc3ccccc3)ccc2O[C@@H]1CN(C)Cc1ccc(Cl)c(Cl)c1 | 1 | 2[16.7 µM] | -2 | 66* | -43 | 0
COc1ccc(NS(=O)(=O)c2ccc(N/N=C/c3ccc(N4CCOCC4)cc3)c([N+](=O)[O-])c2)cc1 | -1 | -2 | -1 | 1 | nt | -1
SMILES | CFTR F508del cor | miR-122 sensor | E-selectin induc | DENV2 CPE | GSIS activator | ERAP1 inh
C[C@@H]1CN([C@H](C)CO)C(=O)c2cc(NC(=O)CCC(F)(F)F)ccc2O[C@H]1CN(C)C | 3 | -4[16.7 µM] | nt | 10 | 15 | -2
COc1cc(CNc2nccn3ccnc23)cc(OC)c1 | -4 | 0 | 0 | 36* | 1 | -5
O=C(CC1CC1)N1CC(=O)N2[C@@H](CO)[C@@H](c3ccc(C#Cc4ccccc4)cc3)[C@@H]2C1 | 4 | nt | 0 | 3 | -10 | -2
C[C@@H]1CN([C@H](C)CO)C(=O)c2cc(/C=C/c3ccccc3)cnc2O[C@H]1CN(C)C(=O)c1ccc2c(c1)OCO2 | -1 | 5[16.7 µM] | 0 | 1 | -47 | 4
O=C(Nc1ccc(Cl)c(Cl)c1)N[C@@H]1CC[C@H](CCn2cc(C3CCCC3)nn2)O[C@@H]1CO | 1 | nt | 0 | 28* | -15 | -1
COc1ccc2c(c1)c1nnc(SCC(=O)Nc3ccccc3F)nc1n2C | nt | -10 | nt | 51* | nt | 2
COc1ccc(S(=O)(=O)Nc2ccc3c(c2)C(=O)N([C@@H](C)CO)C[C@@H](C)[C@@H](CN(C)CC2CC2)OCCCC[C@@H](C)O3)cc1 | -2 | -1[16.7 µM] | 1 | -2 | 0 | 0
N#Cc1ccc(NC(=O)Cn2c3[n+](c4ccc(C(F)(F)F)cc42)CCCCC3)cc1 | 1 | nt | nt | -6 | 7 | 64*
CC(C)CC#Cc1ccc2c(c1)O[C@@H](CN(C)Cc1ccccc1)[C@@H](C)CN([C@H](C)CO)S2(=O)=O | -2 | 4[16.7 µM] | 0 | nt | 51 | nt
COc1cc(NC(=S)NCCC(c2ccccc2)c2ccccc2)cc(OC)c1 | 2 | nt | 0 | 1 | 5 | -3
COc1ccc(CC(=O)Nc2ccc(S(=O)(=O)Nc3cc(C)nc(C)n3)cc2)cc1OC | 0 | 2 | 0 | 30* | 1 | 6
Cc1ccc(CNC(=O)Cn2c(=O)c3sccc3n(Cc3ccc([N+](=O)[O-])cc3)c2=O)cc1 | nt | nt | 2 | nt | 42* | nt
Cc1cc2cc(CNC(=O)Nc3ccc(Cl)c(Cl)c3)ccc2n1C | 4 | nt | 142* | 12 | nt | -3
COCCCn1c(C(=O)NC2CCCCC2C)cc2c(=O)n3cccc(C)c3nc21 (stereo not drawn) | -2 | 0 | nt | 8 | 2 | 1
C/C=C/c1ccc([C@@H]2[C@H](CO)N(CC3CCCC3)C23CN(S(=O)(=O)CC)C3)cc1 | 1 | nt | 0 | -6 | 0 | 0
